# An excerpt weighted towards active compounds, which were near 2.1% of everything screened.
# Shn3 3UTR inh: reduces Shn3 3'UTR luciferase signal in osteoblasts. Clone20 osteoblast Shn3 3'UTR firefly luciferase, 24 h. 360,000 compounds, 0.52% hits. inhibition, % at 12.5 µM;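 active = mean inhibition of at least 75% with every replicate also reaching 75%; inconclusive = mean inhibition at least 75% but some replicate below; inactive = mean inhibition below 75%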;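 note: 0% = median of neutral control wells and 100% = pilot-screen positive control compound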
# EWS-Fli block: EWS/Fli transcriptional activity inhibition; inhibition, % at 12.6 µM; A673 NR0B1-luciferase reporter, viability-normalised; 350,000 compounds, 0.67% hits;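 active = mean inhibition of at least 50% after viability correction, with every replicate also passing that limit; inconclusive = mean reaches 50% but only one of two replicates passes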;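 note: firefly luciferase signal divided by Alamar Blue viability fluorescence both relative to DMSO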
# FN deposit inh: fibronectin deposition inhibition | AH1F fibroblasts, Alexa488-fibronectin deposition fluorescence, overnight | inhibition, % at 12.6 µM | AID 743247 | 350,000 compounds, 0.086% hits;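 active = mean inhibition across replicates of 30% or more, regardless of how many single replicates reach that level; inconclusive = mean under 30% yet at least half of replicates reach 30%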;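 note: positive control wells lacked labelled fibronectin entirely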
#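 test system = AH1F fibroblasts assembling fluorescent fibronectin matrix | quantity = 10000 AH1F cells per well | buffer or medium = DMEM plus 2% serum, read in PBS | doses = single dose, pinned | incubation = 1 h cell attachment, overnight exposure to compound and label | detection = fluorescence at 485 nm excitation, 525 nm emission | read-out basis = inhibition from reduced deposited-fibronectin fluorescence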
# aSyn 5UTR inh: MLPCN primary screen, SNCA 5' untranslated region. alpha-synuclein 5'UTR reporter, inhibitor activity. inhibition, % (tested at 7.5 µM). 300,000 compounds, 0.82% hits; in the data active = inhibition above about 60%; inconclusive = no clear call, values can overlap the other calls;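 note: H4 neuroglioblastoma cells stably carrying SNCA 5'UTR luciferase fusion; 0% = DMSO wells and 100% = positive control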
# EBV LMP1 NFkB: reduces LMP1-driven NF-kappaB luciferase signal | LMP1-induced NF-kappaB luciferase reporter cells, luminescence | inhibition, % at 12.5 µM | 350,000 compounds, 0.69% hits | AID 504558; in the data active = inhibition above about 41%; inconclusive = no clear call, values can overlap the other calls;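 note: 0% = neutral control wells and 100% = reference inhibitor control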
# PAX8 reporter: PAX8 transcriptional activity inhibition; AID 652154; RMG-I TPO-luciferase reporter, SteadyGlo, 24 h; inhibition, % at 12.6 µM; 360,000 compounds, 1.2% hits;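 active = mean replicate inhibition at least 60% with every replicate also reaching 60%; inconclusive = only one of the two criteria is met; inactive = mean below 60% and not all replicates reaching 60%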;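 note: luciferase light reporting Pax8 driven TPO promoter activity; plate controls were median of neutral control wells for no effect and mitoxantrone controls for full effect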
# * marks the source's active call; other numbers are inactive results; ? = inconclusive; nt = not tested or not shown.
SMILES,Shn3 3UTR inh,EWS-Fli block,FN deposit inh,aSyn 5UTR inh,EBV LMP1 NFkB,PAX8 reporter
FC(F)(F)CN1C[C@@H]2C(c3ccc(Br)cc3)[C@H](C1)N2CC1CC1 (stereo partly specified),nt,nt,20,nt,nt,nt
Cc1[nH]c2ccc(OC(F)(F)F)cc2c1CCNCc1cccc([N+](=O)[O-])c1,44,13,2,3,1,25
C=C1C(C)C2C(Cc3ccccc3)NC(=O)C23OC(=O)/C=C/C(O)CCCC(C)C/C=C/C3C1O (stereo unspecified),65,-12,41*,nt,0,93*
CCOC(=O)[C@]12Cc3cc(OC)ccc3[C@H]1N(C1CCCCC1)C(=O)c1cc(OC)ccc12,nt,19,nt,nt,nt,44
C/C=C/c1ccc(C2[C@H]3CNC[C@@H]2N3CC2CCCCC2)cc1 (stereo partly specified),nt,76*,3,nt,nt,-4
CN1[C@@H]2CN(CC3CC3)C[C@H]1C2c1ccc(Br)cc1 (stereo partly specified),nt,nt,7,nt,nt,nt
COc1ccc(C#Cc2ccc([C@@H]3[C@@H](CO)N4CCCCN(C(=O)Cc5ccncc5)C[C@@H]34)cc2)cc1,nt,nt,nt,nt,nt,2
C[N+](C)(C)CC#CCOC(=O)Nc1cccc(Cl)c1,-3,-9,2,2,82*,-1
CC1=C(N2CC2)C(=O)C(CO)=C(N2CC2)C1=O,96*,28,-5,nt,89*,118*
COc1cccc(-c2ccc3n(c2=O)C[C@@H]2[C@@H](CO)[C@H](C(=O)O)[C@H]3N2Cc2ccccc2F)c1,nt,-7,nt,nt,nt,-3
COC(=O)[C@H]1[C@H](CO)[C@H]2Cn3c(ccc(/C=C/c4ccccc4)c3=O)[C@@H]1N2Cc1ccccc1F,nt,-4,nt,nt,nt,18
ClCCN(CCCl)c1ccc(C=NNc2ncccn2)cc1,-53,-56,-12,nt,16,-18
Cc1cccc(S(=O)(=O)N2[C@@H]3c4ccc(-c5ccncc5)c(=O)n4C[C@H]2[C@H](CO)[C@H]3C(=O)O)c1,nt,-1,nt,nt,nt,4
COC(=O)[C@@H]1[C@@H](CO)[C@@H]2Cn3c(ccc(C4=CCCC4)c3=O)[C@H]1N2S(=O)(=O)c1cn(C)cn1,nt,5,nt,nt,nt,-8
CCC(C)C1NC(=O)C(NC(=O)C(CC(C)C)N(C)C(=O)C2CCCN2C(=O)C(C)O)C(C)OC(=O)C(Cc2ccc(OC)cc2)N(C)C(=O)C2CCCN2C(=O)C(CC(C)C)NC(=O)[C@H](C)C(=O)[C@H](C(C)C)OC(=O)CC1O (stereo partly specified),99*,72*,23,nt,93*,95*
CCN1/C(=C\C=C\C2=[N+](CC)c3ccccc3C2(C)C)C(C)(C)c2ccccc21,96*,nt,nt,104*,71*,nt
C[C@H]1CCCC(=O)CCC/C=C/c2cc(O)cc(O)c2C(=O)O1,10,10,-9,4,16,26
Cc1ccccc1-c1ccc([C@@H]2[C@H](CO)N3CCCCN(C(=O)Cc4ccccn4)C[C@@H]23)cc1,nt,-11,nt,nt,nt,-32
COC(=O)[C@H]1[C@H](CO)[C@H]2Cn3c(ccc(/C=C/c4ccccc4)c3=O)[C@@H]1N2C(=O)C1CCC1,nt,-8,nt,nt,nt,nt
COc1ccc(CCNCc2cccn2C)cc1,7,-2,-4,-3,69*,13
OC[C@@H]1Nc2ccc(C#Cc3cccnc3)cc2[C@H]2NCC[C@@H]12,nt,nt,-4,nt,nt,nt
CCn1nc(/C=C/c2ccccc2)nc2c(=O)n(C)c(=O)nc1-2,98*,28,nt,1,72*,94*
O=C(O)[C@H]1[C@H](CO)[C@H]2Cn3c(ccc(-c4cccc(F)c4)c3=O)[C@@H]1N2CCc1ccccc1,nt,-2,nt,nt,nt,-3
O=C(O)[C@@H]1[C@@H](CO)[C@@H]2Cn3c(ccc(-c4ccccc4)c3=O)[C@H]1N2CC1CCCCC1,nt,-4,nt,nt,nt,-8
CCN(CC)S(=O)(=O)c1ccc(NN=C(C#N)C#N)cc1,-3,4,0,-13,32,3
SMILES,Shn3 3UTR inh,EWS-Fli block,FN deposit inh,aSyn 5UTR inh,EBV LMP1 NFkB,PAX8 reporter
NC(=S)c1cn(C2OC(CO)C(O)C2O)c2ncnc(N)c12 (stereo unspecified),97*,49,22,105*,4,108*
Oc1ccc(-[n+]2c(-c3ccccc3)cc(-c3ccccc3)cc2-c2ccccc2)cc1,22,43,7,3,32,90*
CCCN1[C@@H]2c3ccc(-c4ccc(OC)cc4)c(=O)n3C[C@H]1[C@H](CO)[C@H]2C(=O)OC,nt,-4,nt,nt,nt,8
CCOP(=O)(CCP(=O)(OCC)OCC)OCC.C[CH2][Sn]([Cl])([Cl])[CH2]C,48,45,1,nt,-2,93*
COC(=O)[C@H]1[C@H](CO)[C@H]2Cn3c(ccc(-c4ccc(F)cc4)c3=O)[C@@H]1N2Cc1cccnc1,nt,-13,nt,nt,nt,nt
CCOC(=O)[C@]12Cc3cc(C)ccc3[C@H]1N(C1CCCCC1)C(=O)c1cc(OC)ccc12,nt,46,-3,nt,nt,104*
CCn1c(NN=O)nc2ccccc21,?,-14,-20,74*,-16,42
CCn1nc(-c2cccs2)nc2c(=O)n(C)c(=O)nc1-2,97*,nt,nt,nt,33,nt
CC[n+]1c(/C=C/C=C/c2ccc(N(C)C)cc2)sc2ccccc21,84,23,2,?,39,80*
C/C1=C\[C@@H](C)C/C=C/[C@H]2[C@@H]3O[C@]3(C)[C@@H](C)[C@H]3[C@H](Cc4c[nH]c5ccccc45)NC(=O)[C@]32C(=O)/C=C/C(=O)[C@@H]1O,88*,nt,nt,81*,19,nt
CCC(c1nnnn1Cc1ccccc1)N1CCC(n2c(=O)[nH]c3ccccc32)CC1 (stereo unspecified),32,7,8,nt,nt,88*
CC[C@H]1CN2CCC1C[C@H]2[C@H](O)c1ccnc2ccc(OC)cc12 (stereo partly specified),-4,9,-3,nt,69*,4
C/C=C(\C)C(=O)N[C@@H](c1ccccc1)[C@@H](O)C(=O)O[C@H]1C[C@@]2(O)[C@@H](OC(=O)c3ccccc3)C3[C@](C)(C(=O)[C@H](OC(C)=O)C(=C1C)C2(C)C)[C@@H](O)C[C@H]1OC[C@@]31OC(C)=O (stereo partly specified),24,58*,nt,104*,nt,nt
COc1ccc(-[n+]2c(-c3ccccc3)cc(-c3ccccc3)cc2-c2ccccc2)cc1,nt,49,8,81*,nt,92*
CC[C@@]1(O)C(=O)OCc2c1cc1n(c2=O)Cc2cc3ccccc3nc2-1,nt,nt,nt,116*,nt,nt
COC1CC(OC2CCC3(C)C(CCC4C3CCC3(C)C(C5=CC(=O)OC5)C(OC(C)=O)CC43O)C2)OC(C)C1OC1OC(COC2OC(CO)C(O)C(O)C2O)C(O)C(O)C1O (stereo unspecified),nt,nt,nt,115*,nt,nt
COc1cc([C@@H]2c3cc4c(cc3[C@@H](OC)[C@H]3COC(=O)[C@H]23)OCO4)cc(OC)c1O,-5,63*,-9,33,-2,21
Cn1cccc1CNCCc1ccccc1,nt,nt,nt,22,nt,nt
